Hit rate of the full screen: of about 2,500 compounds, about 1,200 (48%) were called active. So high a share suggests a set chosen from earlier hits. The list shows a part of the results. A number with no mark means an inactive call.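 How the source made its calls: active means mean activation above the low control average plus 3 SD, as set in the primary screen (cut at about 12% in these data); inactive means the rest.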
Molecular target: Troponin I, cardiac muscle (Homo sapiens) + Troponin T, cardiac muscle (Homo sapiens) + Troponin C, slow skeletal and cardiac muscles (Homo sapiens) (UniProt P19429+P45379+P63316)
Experiment: cardiac RTF calcium sensitivity activators, confirmation, biochemical, IANBD-TnC fluorescence, triplicate (AID 504383);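 further: 0% = DMSO at 0.472 mM calcium and 100% = DMSO at 2.9 mM calcium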
Conditions: IANBD-labeled cardiac RTF, Ca2+ sensitivity fluorescence; at 7.2 µM; active compounds read high; scaled from EC20 to saturating calcium; tested at EC20 calcium, 0.472 mM
Summary of the method: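 Assay system: labelled regulated thin filament protein complex; schedule: 15 min compound incubation with filaments at 25 °C; benchmarks: low control EC20 calcium, high control EC100 calcium; reagent: Ca2+ 0.472 mM, EC20 level; doses: one dose, 7.2 µM nominal; evaluation: fluorescence gain scaled between EC20 and EC100 calcium controls; signal: filament fluorescence intensity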

SMILES	activation
O=C1c2cccc3c(O)ccc(c23)C(=O)N1Cc1ccccc1	33.7% (active)
N#Cc1cc(C(=O)c2cc(F)ccc2O)cn(-c2nccs2)c1=O	9.61%
CCC1(O)C(=O)OCc2c1cc1n(c2=O)Cc2cc3cc(O)ccc3nc2-1 (configuration not stated)	16.1% (active)
NC(=O)c1ccccc1N/C=C/C(=O)c1ccc(Cl)cc1Cl	19% (active)
Cc1ccc(C(=O)Nc2ccc3c(c2)ncn3C)cc1	27.7% (active)
N#Cc1cccc(NC(=O)CSc2ccc3c4c(cccc24)C(=O)c2ccccc2-3)c1	15.7% (active)
COc1ccc(/C=C2\SC(=O)N(CCC(=O)N3CCN(C)CC3)C2=O)cc1	5.35%
Cc1cc(C)n2nc3nc4c(cc3c2n1)CCCC4	89.3% (active)
S=c1[nH]nc(-c2ccc(Cl)cc2)n1-c1ccc2c(c1)OCCO2	136% (active)
Cc1cccc(NC(=O)CN2C(=O)N/C(=C/c3ccc(C)s3)C2=O)c1	12.8% (active)
CC(=O)Nc1ccc(S(=O)(=O)N2CCN3CCCC3C2)cc1 (configuration not stated)	6.53%
COC(=O)C1=COC(C)C2CN3CCc4c([nH]c5ccccc45)C3CC12 (configuration not stated)	12.5% (active)
CCOC(=O)c1c(C#N)c(SCC(=O)Nc2ccc(OC)cc2)nc2c1CN(CC)CC2	78.6% (active)
O=C(O)c1ccccc1-c1ccc(/C=C2\SC(=O)N(c3ccccc3)C2=O)o1	9.01%
O=C(NCC(=O)N(Cc1cccs1)C(C(=O)NC1CCCCC1)c1ccncc1)c1ccco1 (configuration not stated)	3.25%
O=S(=O)(/C=C/c1ccccc1)N1CCc2ccccc2C1	11.1%
CCN(CC)c1ccc(C=C2SC(=S)NC2=O)cc1	57.9% (active)
CCN(CC)c1ccc(/C=C2/SC(=O)N(C(C)C)C2=O)o1	15.2% (active)
Cc1cccc(C)c1-n1c(C)nn(-c2ncc(C(F)(F)F)cc2Cl)c1=O	2.27%

SMILES	activation
O=c1cc(-c2ccccc2)oc2ccc(Br)cc12	6.06%
COc1cc(C(=O)Nc2ccc(Cl)c(C(F)(F)F)c2)cc(OC)c1OC	9.75%
COc1ccc(C(=O)O)cc1S(=O)(=O)NCCc1ccccn1	5.17%
CCN(CC)c1ccc(-c2sc(Nc3ccccc3)n[n+]2-c2ccc(F)cc2)cc1	18.7% (active)
CC(C)(C)C(=O)c1sc2nc(-c3cccs3)cc(C(F)(F)F)c2c1N	12.4% (active)
O=C(NN1C(=O)c2ccccc2NC1c1ccco1)c1ccccc1 (configuration not stated)	3.92%
COc1ccc(C2CC(c3ccncc3)=NN2c2ccc(S(N)(=O)=O)cc2)cc1 (configuration not stated)	13.1% (active)
Cc1c2c(n3c(nc4ccccc43)c1C#N)N(CCN1CCOCC1)CC2	10%
CC1(C)C([N+](=O)[O-])C(c2ccc(F)cc2)NC(c2ccc(F)cc2)C1[N+](=O)[O-] (configuration not stated)	1.97%
NC(=O)C1(NC(=O)[C@@H]2CC3(CC(c4cccc(NC(=O)[C@@H]5CCC(=O)N5)c4)=NO3)CN2C(=O)c2ccccc2)CC1 (some centres not stated)	9.17%
COc1ccc(OC)c(/C=N/N=C(\N)c2nonc2N)c1	18.5% (active)
Cc1cccc(NC(=O)CSc2nnc(CSc3nc(C)cc(C)n3)n2Cc2ccco2)c1	8.24%
CN1/C(=C\C(=O)c2ccco2)C(C)(C)c2ccccc21	7.09%
COc1cc(/C=C/C(=O)/C=C(O)/C=C/c2ccc(O)c(OC)c2)ccc1O	287% (active)
COc1ccc(CNCc2cccc(Cl)c2)cc1	4.73%
CN1c2ccccc2C(O)=C(C(=S)Nc2ccc(F)c(Cl)c2)S1(=O)=O	54.4% (active)
O=C1c2ccccc2-c2onc3ccc(Oc4ccccc4)c1c23	7.69%
COC1=CC2(O)CCCC2=CC1=O (configuration not stated)	6.42%
